Screens (PubChem BioAssay)
Sampled rows, rich in hits. Any-hit rate of the full collection: about 1.3%.
HKDC1 inhibitor = blocks human hexokinase HKDC1 activity; Q2TB90; recombinant HKDC1, G6PDH/diaphorase resazurin coupled fluorescence; inhibition, % at 20 µM; 0.16% of 340,000 active;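 active means inhibition above about 35% when tested at 20 µM, limit read from the data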;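 further: plate controls were DMSO wells with enzyme for no effect and DMSO wells lacking enzyme for full effect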
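Assay system: in-house recombinant HK5 (HKDC1) enzyme. Input: HKDC1 at 5 µg/mL. Medium: Tris pH 8.0 buffer with MgCl2, Tween-20, BSA, BME. Dosing: single 20 µM dose. Schedule: 90 min reaction incubation at room temperature, dark. Signal: resazurin-to-resorufin fluorescence via G6PDH and diaphorase coupling, 525/613 nm. Controls: DMSO-enzyme wells negative, buffer-substituted wells positive.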
Diaph act CS = diaphorase activation or chemical reduction counter-screen. Diaphorase/resazurin coupled assay, resorufin fluorescence, 16 min; active compounds read high; 1 = vehicle wells, 0 = NADH-free wells. activation factor at 20 µM. 0.005% of 190,000 active. AID 1229;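 active means diaphorase activity raised at least twofold by the compound at 20 µM; inactive means activation factor below 2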
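System – purified diaphorase enzyme from Clostridium kluyveri · Input – enzyme 0.07 U/mL final · Also added – final NADH 0.114 mM, resazurin 0.1 mM · Measured by – fluorescence of resorufin, 544 nm excitation, 590 nm emission · Timing – 16 min enzyme reaction, ambient temperature · Measure – resorufin increase flagging diaphorase activators or reducers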
PfG6PD inh = PfG6PD (Plasmodium falciparum) enzyme inhibition | PfGluPho enzyme, NADPH resazurin-diaphorase fluorescence | inhibition, % at 20 µM | 0.78% of 350,000 active | AID 504690;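 active means inhibition reaching at least a set limit at 20 µM in the primary screen, cut at about 59% in these data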;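 further: 0% = DMSO wells with substrate and 100% = DMSO wells lacking glucose-6-phosphate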
Diaphorase inh = diaphorase inhibition or chemical oxidation counter-screen | AID 1217 | diaphorase resazurin-to-resorufin fluorescence, NADH, 16 min; bacterial (C. kluyveri) enzyme, not human | 0.69% of 190,000 active | inhibition, % at 20 µM;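 active means primary screen inhibition at 20 µM above a set limit, cut at about 50% in these data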;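 further: plate controls were DMSO with full reaction for no effect and wells lacking NADH for full effect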
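Assay system: diaphorase enzyme from Clostridium kluyveri; Input: enzyme working solution with 0.14 U/mL diaphorase; Timing: 16 min at room temperature; Technique: resorufin fluorescence, excitation 544 nm, emission 590 nm; Benchmarks: positive control minus NADH, DMSO neutral control.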
G6PDH CS = L. mesenteroides G6PDH inhibition counter-screen | inhibition, % at 5 µM | AID 1020 | 0.12% of 200,000 active | Purified L. mesenteroides G6PDH, diaphorase/resazurin coupled fluorescence, 45 min; in the data active means inhibition above about 50%
PfGluPho conf = confirmation of Plasmodium falciparum G6PD inhibitors; shares compounds with PfG6PD inh; recombinant PfGluPho, NADPH-diaphorase-resazurin fluorescence; inhibition, % at 20 µM; 34% of 2,400 active;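 active means inhibition of at least 50% at 20 µM in any single replicate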;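 further: 0% = DMSO with substrate and 100% = DMSO lacking glucose-6-phosphate substrate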
Diaphorase 10uM = counter-screen for P. falciparum G6PD inhibitors: diaphorase inhibitors, oxidizers; shares compounds with PfG6PD inh; diaphorase-coupled resazurin reduction, fluorescence, NADPH 10 uM; inhibition, % at 20 µM; 39% of 820 active;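 active means average inhibition reaching 50% or more with the compound at 20 µM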;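 further: resorufin red fluorescence formed as diaphorase reduces resazurin using NADPH; 0% = DMSO with enzyme and 100% = DMSO without enzyme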
Diaph ctr 30uM = inhibits diaphorase or oxidizes, flagging false PfG6PD hits; shares compounds with PfG6PD inh; AID 504863; inhibition, % at 20 µM; Diaphorase/resazurin coupled assay, resorufin fluorescence, 30 uM NADPH; 29% of 820 active;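 active means inhibition averaging 50% or more, tested at 20 µM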;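 further: 0% = DMSO with enzyme and 100% = DMSO wells lacking diaphorase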
An asterisk follows results filed as active; x = no result given.

SMILES	HKDC1 inhibitor	Diaph act CS	PfG6PD inh	Diaphorase inh	G6PDH CS	PfGluPho conf	Diaphorase 10uM	Diaph ctr 30uM
Cc1ccc2nc(C)cc(N3CCOCC3)c2c1	-4	0.9	16	9	8	x	x	x
CC(C)(C)c1cc(C(=O)N/N=C/c2ccc(-c3ccccc3[N+](=O)[O-])o2)n[nH]1	19	x	12	x	x	x	x	x
CCOc1ccc(-c2csc(N)c2C(=O)OC)cc1	-10	0.9	66*	14	17	10	x	x
Cn1c(=O)[nH]c(=O)c2c1[nH]c(=S)n2CCCc1ccccc1	-4	x	75*	x	x	49*	-34	-6
O=C1c2ccccc2C(=O)c2c1ccc1c(=O)n(C3CCCCC3)[nH]c21	26	0.8	-7	24	30	x	x	x
O=C(CC1C(=O)NCCN1Cc1cccc(C(F)(F)F)c1)NC1CCCCCC1 (stereo not drawn)	-3	x	-1	x	x	x	x	x
O=C(Nc1cccc([N+](=O)[O-])c1)c1ccncc1	10	0.9	-8	12	2	x	x	x
S=C(NCCc1cccc(Cl)c1)NC1CCCCC1	4	x	-6	x	x	x	x	x
Cc1cccc(OCC(=O)NCC(=O)N/N=C/c2c(C)[nH]c3ccccc23)c1	-1	x	63*	x	x	26	x	x
CC1(C)Cc2[nH]c(=S)c(C#N)cc2CO1	1	1	63*	2	0	30	x	x
C=CCn1c(C)cc(C(=O)COC(=O)CCc2cc(OC)c(OC)c(OC)c2)c1C	1	x	80*	x	x	24	x	x
O=C(CSc1ccc(-c2ccccn2)nn1)Nc1ccc(F)c(F)c1	3	x	18	x	x	x	x	x
NS(=O)(=O)c1ccc(Nc2nc(-c3ccc(F)cc3)cs2)cc1	15	0.8	16	18	2	x	x	x
CCOC(=O)c1ccc(S(=O)(=O)Nc2cc(C(=O)O)ccc2Cl)cc1	9	0.9	48	8	8	29	x	x
CCc1ccc(-n2c(=S)sc3c(=O)[nH]c(SCC(=O)NC4CCCCC4)nc32)cc1	x	x	-24	x	x	x	x	x
Cc1ccc(S(=O)(=O)N(CC(=O)NCc2ccco2)Cc2ccccc2F)cc1	1	0.8	72*	18	-22	33	x	x
Cc1cc2[nH]c3c4ccccc4nc(C)c3c2cc1C	4	x	75*	x	x	8	x	x
CN(C(=O)C=Cc1ccccc1)c1ccccc1	-6	x	-9	x	x	x	x	x
COc1cc(/C=N/N2C(C)CCCC2C)cc(OC)c1O (stereo not drawn)	5	x	84*	x	x	18	x	x
CSC1=NS(=O)(=O)c2c(C)nn(C)c2S1	-8	x	63*	x	x	2	x	x
COc1cc(OC)c(OC)cc1/C=C/c1ccnc2ccccc12	4	x	87*	x	x	14	x	x
COc1ccc2c(c1)c1ccc3c(c1n2C)C(=O)C=CC3=O	-1	x	56	x	x	x	x	x
O=C(NCCn1cc(SCc2ccccc2)c2ccccc21)c1c(F)cccc1F	-2	0.8	64*	20	21	-20	x	x
CCOC(=O)c1cnc2ccc(Br)cc2c1NCCO	-10	0.8	65*	20	-22	16	x	x
Cc1nn(C(=O)CNS(=O)(=O)c2ccccc2)c(C)c1Sc1ccc(Cl)cc1	4	0.9	80*	14	11	20	x	x
SMILES	HKDC1 inhibitor	Diaph act CS	PfG6PD inh	Diaphorase inh	G6PDH CS	PfGluPho conf	Diaphorase 10uM	Diaph ctr 30uM
CC(=O)C(Sc1nn(C)c(=S)s1)C(=O)Nc1ccccc1 (stereo not drawn)	5	0.8	61*	19	2	-32	x	x
S=C(NC1CCCC1)N1CCN(c2ccccn2)CC1	15	0.9	-6	8	-10	x	x	x
Cc1ccc(NC(=O)CSc2nnc(-c3cccnc3)s2)cc1	-6	1.1	34	-9	-7	x	x	x
CC1(OC(=O)CCc2ccccc2)C(=O)C=C2C=C(c3ccc(C#N)cc3)N(C3CCCCC3)C=C2C1=O (stereo not drawn)	21	x	75*	x	x	26	x	x
O=C(NC(=S)Nc1ccc(Cl)c(C(=O)O)c1)c1cccc(COc2ccccc2)c1	1	x	-16	x	x	x	x	x
Cn1c(=O)c2c([nH]c(=S)n2CCCc2ccccc2)n(C)c1=O	-6	x	68*	x	x	53*	-34	-26
COc1ccccc1/C=N/NC(=O)CC(=O)Nc1ccc(Cl)c(Cl)c1	5	0.7	106*	26	-2	44	x	x
O=C1/C(=C/c2ccncc2)Cc2ccccc21	6	x	-1	x	x	x	x	x
O=C1C=CC(=O)N1c1ccc2c(c1)Cc1cc(F)ccc1-2	2	x	84*	x	x	45	x	x
Cc1nn(C)c(C(=O)N/N=C/c2cccc(Oc3ccccc3)c2)c1Br	5	x	145*	x	x	89*	80*	71*
Cc1ccc(S(=O)(=O)Nc2ccc3cn[nH]c3c2)c(C)c1	3	x	37	x	x	x	x	x
CC(C(=O)NCC(=O)Nc1ccc(F)c(F)c1F)N1CCN(c2ccc(O)cc2)CC1 (stereo not drawn)	10	x	70*	x	x	43	x	x
Brc1cccc(C=Nc2cccc3ncccc23)c1	14	x	10	x	x	x	x	x
Cc1ccc(S(=O)(=O)N(CC(=O)Nc2ccc(C(N)=O)cc2)C(=O)N2CCN(C)CC2)cc1	4	x	-5	x	x	x	x	x
O=C1c2ccccc2C(Nc2cccnc2)N1Cc1ccc2c(c1)OCO2 (stereo not drawn)	-3	0.9	-4	9	-10	x	x	x
CCOC(=O)c1c(C)[nH]c(C)c1C(=O)COC(=O)/C=C/c1ccco1	9	x	82*	x	x	67*	74*	57*
Cc1cc(C)nc(/N=C(\N)Nc2ccccc2-c2ccccc2)n1	-10	0.9	72*	6	12	55*	52*	44
O=c1c2ccccc2sn1-c1ccc(Cl)cc1	x	x	126*	x	x	106*	-5	16
O=[N+]([O-])c1ccc(-c2nc3ccc([N+](=O)[O-])cc3[nH]2)cc1	-4	0.9	86*	14	-1	42	x	x
Nc1nc2ccccc2n1/N=C/c1ccc(-c2ccccc2)o1	4	0.9	80*	9	0	13	x	x
Cc1ccc(/C=N/n2c(-c3ccccc3)n[nH]c2=S)cc1	-3	x	17	x	x	x	x	x
COc1ccc(-n2c(=S)[nH]c3c(sc(=S)n3-c3ccccc3)c2=O)c(OC)c1	-13	0.6	89*	36	6	61*	-3	4
